The full list was thinned out, with hits kept by preference.
ROMK primary: ROMK potassium channel modulators, primary screen, cell-based, thallium flux, MLSMR library. ATP-sensitive inward rectifier potassium channel 1 (Homo sapiens), P48048. B-score at 10 µM. hit rate 2% among 130,000. Tet-inducible ROMK, thallium flux fluorescence; actives lie on both sides;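 active = signal ratio slope over the read window, or its plate-corrected B-score, at least 3 SD from the plate mean, either direction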;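 also: B-score of the F/F0 ratio slope over 7 to 12 s after thallium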
Target sequence (P48048 whole entry, looked up): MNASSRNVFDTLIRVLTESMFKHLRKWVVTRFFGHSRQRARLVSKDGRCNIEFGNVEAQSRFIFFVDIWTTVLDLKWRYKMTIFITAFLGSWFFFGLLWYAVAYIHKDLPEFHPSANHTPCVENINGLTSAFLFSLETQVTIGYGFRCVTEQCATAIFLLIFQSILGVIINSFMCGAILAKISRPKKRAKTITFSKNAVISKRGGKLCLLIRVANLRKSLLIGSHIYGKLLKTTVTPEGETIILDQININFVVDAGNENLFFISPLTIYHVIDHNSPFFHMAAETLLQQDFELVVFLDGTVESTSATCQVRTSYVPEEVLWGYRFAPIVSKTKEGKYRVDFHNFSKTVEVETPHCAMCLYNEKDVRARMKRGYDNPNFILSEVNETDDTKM
Biofilm kill mix: clotrimazole potentiators killing C. albicans biofilm, primary screen, 4-compound mixtures. C. albicans biofilm persisters + clotrimazole, fluorescence viability; primary screen in compound mixtures of four per well. inhibition, % at 7.6 µM. hit rate 0.02% among 120,000;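 active = inhibition above 30.3% in the primary screen of four-compound pools, then above 30% when the compound was retested; inconclusive = passed the primary limit but could not be retested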;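 also: compounds exposed to preformed 24 h biofilms for 48 h; 0% = untreated biofilm control and 100% = clotrimazole plus chlorhexidine kill blank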
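Incubation: 24 h biofilm formation, then 48 h compound exposure, 37 °C | Material: C. albicans biofilms | Buffer or medium: RPMI/MOPS medium, pH 7.0 | Measured by: 2-h Alamar Blue fluorescence, 535/590 nm excitation/emission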
ROMK retest: ROMK channel modulator hit retest, confirmation, cell-based, thallium flux, duplicate, resupplied hits; fluorescence ratio; hits give low values; hit rate 54% among 3,000; shares compounds with ROMK primary; normalized thallium flux (F/F0 slope) at 10 µM;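 active = Flux at 10 µM at least 3 SD below or above vehicle control mean in one or both replicates; inconclusive = no clear call, values can overlap the other calls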
The depositor's hits bear a star; ? = inconclusive; . = not tested or not shown.

SMILES | ROMK primary | Biofilm kill mix | ROMK retest
CCOc1cc(C(=O)NCCOC)ccc1OC | 0.0943 | . | .
O=C(c1ccc(S(=O)(=O)N2CCOCC2)cc1)N(c1cccc(Cl)c1)C1C=CS(=O)(=O)C1 (configuration not stated) | 0.405 | 14.4 | .
N#C/C(=C\c1ccc(O)c([N+](=O)[O-])c1)C(=O)NCc1ccccc1 | 1.65 | -2.3 | .
COc1cc(/C=C2\SC(=Nc3ccccc3)N(CCc3c[nH]c4ccccc34)C2=O)ccc1OC(C)C(=O)O (configuration not stated) | . | 15.9 | .
O=S(=O)(NC1=NCCCCC1)c1ccccc1Cl | . | -3.4 | .
CCCn1cnc2cc(NC(=O)c3cccs3)ccc21 | . | -14.2 | .
CCOC(=O)N/N=C/c1c(F)c(F)c(F)c(F)c1F | 1.47* | 8.9 | 0.0882
S=C(NCC1CCCO1)N1CCN(Cc2ccccc2Cl)CC1 (configuration not stated) | 0.0521 | -28.5 | .
COc1cccc(/C=N/NC(=O)c2cc3c(OC)cccc3[nH]2)c1OC | . | 16.8 | 0.0703
COc1ccc(C2C(C(=O)O)c3ccccc3C(=O)N2Cc2ccco2)cc1 (configuration not stated) | . | 23.5 | .
Cn1c(=O)n(C)c2cc([N+](=O)[O-])c(N3CCN(CCO)CC3)cc21 | 0.0562 | 7.4 | .
N#C/C(=C\c1cccc(Oc2ccccc2)c1)C(=O)N1CCOCC1 | -6.99* | 14.3 | 0.0355*
O=C(Nc1ccc2c(c1)CCC2)c1cc(=O)[nH]c2ccccc12 | . | 16.5 | .
S=c1[nH]nc(-c2cnccn2)n1-c1ccccc1 | 1.13 | . | .
CN(C)c1ccc(/C=C/c2cccc[n+]2[O-])cc1 | -4.41* | 13.9 | 0.0539*
FC(F)(F)c1ccc(-c2noc(CN3CCCN(C4CCCCC4)CC3)n2)cc1 | -1.93 | 12.2 | .
O=C(Cn1nnc2ccccc21)c1ccc(Cl)cc1 | . | 12.0 | .
O=C(c1cccc(COc2cccc3ccccc23)c1)N1CCCC1 | -3.48* | 19.6 | 0.0869
COc1ccc(CNc2nc3ccccc3n2C)c(O)c1 | . | 18.6 | .
COc1ccc(-c2n(Cc3ccccc3)c3ccccc3[n+]2Cc2ccccc2)cc1 | 0.0748 | 15.2 | .
C/C=C(\C)CN1CCc2cc(OC)c(OC)cc2C1 | -0.0586 | . | .
Cc1occc1C(=O)Nc1ccc2c(c1)OCCO2 | . | . | 0.077
Cc1cccc(Nc2nc(NCCCN3CCOCC3)nc(N)c2[N+](=O)[O-])c1 | -0.363 | 5.0 | .
C/C=C/c1ccc(OCC(=O)OCc2csc(Nc3ccc(C)cc3)n2)c(OC)c1 | -2.61* | 15.6 | 0.0648*
S=C(NCCCN1CCOCC1)NCCCN1CCOCC1 | -0.0476 | 4.5 | .
SMILES | ROMK primary | Biofilm kill mix | ROMK retest
CCOc1cc2c(cc1OCC)C(c1ccccc1OC)OC(=O)C2 (configuration not stated) | 0.152 | 18.0 | .
O=C(CNc1ccc(Br)cc1)c1ccc(O)cc1 | -0.0323 | 23.3 | .
COc1cc(C2CC(=O)C3=C(C2)Nc2ncnn2C3c2cccs2)cc(OC)c1OC (configuration not stated) | -0.127 | 26.2 | .
COc1cccc(N2CCN(c3ncnc4c3[nH]c3ccccc34)CC2C)c1 (configuration not stated) | -2.76 | . | 0.059*
COc1ccc(NC(=O)/C(=C/c2cccnc2)NC(=O)c2cccs2)cc1 | 0.0304 | 21.4 | .
Cc1nn(-c2ccccc2)c(N2CCCC2)c1/C=N/NC(=O)c1cccc(S(=O)(=O)Nc2ccc(Cl)cc2)c1 | . | 8.1 | 0.0872
Cc1ccc(/C(=N/Nc2nc3ccccc3s2)C2=C(O)c3ccccc3C2=O)cc1 | 1.19 | 2.1 | .
Cc1onc(-c2c(Cl)cccc2Cl)c1C(=O)NCCc1ccc(S(N)(=O)=O)cc1 | 0.255 | . | .
CCCCC(c1nnnn1C1CCCC1)N1CCN(C(=O)c2ccco2)CC1 (configuration not stated) | -0.317 | . | .
Cc1cc2ccccc2n2c(SCC(=O)NCC3CCCO3)nnc12 (configuration not stated) | -0.672 | 13.4 | .
Cc1cc(C(C)(C)C)cc(S(=O)(=O)Nc2cccc(C(=O)O)c2)c1C | 4.74* | . | 0.0792
Clc1cccc(Cl)c1/C=N/Nc1c(Cl)cncc1Cl | . | 14.7 | .
COC(=O)[C@H](C)NC(=O)Nc1ccccc1C(F)(F)F | 0.654 | . | .
COc1cc(NCCCCCCCN)c2ncccc2c1 | -5.06* | 21.0 | 0.0621*
O=C(Nc1ccc(F)cc1)Nc1nnc(-c2ccco2)s1 | 0.688 | 11.3 | .
CC(C)CCNC(=O)CN(Cc1ccc2c(c1)OCO2)C(=O)Cn1nnc(-c2cccs2)n1 | -3.05* | . | 0.0678*
CCc1ccc2[nH]c(=O)c(CN(Cc3ccccc3OC)C(=O)Nc3ccccc3OC)cc2c1 | 0.96* | . | 0.0804
Cc1nc(N)c(CC(Br)CBr)c(Cl)n1 (configuration not stated) | . | 32.9 | .
Cc1ccccc1N1C(=O)C(Oc2ccc(Cl)cc2)C1CNCCCOC(C)C (configuration not stated) | -3.22* | 8.4 | 0.0585*
O=C(CN(Cc1ccco1)C(=O)Cn1nnc(-c2cccs2)n1)NCC1CCCO1 (configuration not stated) | 1.3 | 22.0 | .
O=C1CCCC/C1=C\Nc1ccc(C(=O)O)c(O)c1 | . | 9.4 | .
O=C(O)CCc1nnc(SCC(=O)Nc2cccc(C(F)(F)F)c2)[nH]c1=O | . | 22.7 | .
Cc1ccc(Sc2ncccc2COC(=O)NC(C)C)cc1 | -0.764 | 13.9 | .
O=C(c1ccc(COc2ccccc2Br)o1)N1N=C(C(F)F)CC1(O)C(F)F (configuration not stated) | . | 13.7 | .
CCCC1(C(=O)OCC)NC(c2ccc(O)cc2)C2C(=O)N(c3ccc4c(c3)OCCO4)C(=O)C21 (configuration not stated) | 1.17* | . | 0.0748
SMILES | ROMK primary | Biofilm kill mix | ROMK retest
CCOC(=O)C1=NN(c2ccccc2)C2C(=O)N(c3ccccc3OC)C(=O)C12 (configuration not stated) | . | 18.6 | .
COCCCNC(=S)NNC(=O)c1csc2ccccc12 | . | 8.2 | .
C=CCN1C(=O)NC(c2ccc(OC)cc2)(C(F)(F)F)S/C1=C(\C#N)c1nnc(N2CCOCC2)n1-c1ccccc1 (configuration not stated) | -0.582 | 15.1 | .
O=C(NCC(c1ccco1)N1CCCCC1)c1ccc(OCc2ccccc2)cc1 (configuration not stated) | -3.24* | 0.8 | 0.0701
CCc1nn2cc(C(=O)c3cc(Cl)ccc3O)cnc2c1-c1ccc(F)cc1 | . | 1.4 | .
CN(C)CCNC(=O)c1scc2c1CCCC2 | . | 11.7 | 0.0756
OCCCCNCc1ccc(OCc2ccc(Cl)cc2Cl)cc1 | . | . | 0.0525*
Cc1ccc(Nc2nnns2)cc1C | -2.99* | . | ?
O=C(Nc1ccccc1)c1cc(S(=O)(=O)N2CCSCC2)ccc1Cl | 2.34 | 17.8 | .
CCOC(=O)c1ccccc1NC(=S)N1CC(C)CC(C)C1 (configuration not stated) | . | 27.1 | 0.0639*
Cc1ccc2c(C(=O)CCl)c(C)[nH]c2c1 | . | 17.5 | .
O=C1CC(NNc2nc3ccccc3s2)C(=O)N1c1ccc(F)cc1 (configuration not stated) | -0.216 | 49.1 | .
CCOC(=O)c1oc2nc3c(cc2c1N)COC(C)(C)C3 | 3.54* | . | 0.0779
OC(CNC1CCCCC1)COCCOc1ccc(Br)cc1 (configuration not stated) | -4.07* | 18.3 | 0.0594*
Cc1ccc(NC(=O)CS(=O)(=O)c2cn(CC(=O)N3CCOCC3)c3ccccc23)cc1 | 0.663 | 12.9 | .

Compound activity deposited in PubChem by several laboratories.
